# Screening results as filed in PubChem BioAssay.
# Calpain2 inh = inhibitors of pig calpain II, primary screen, biochemical, fluorogenic peptide substrate, 1536-well | 220,000 tested, 0.37% active | inhibition, % at 16 µM | purified calpain II, 30 min;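 active means inhibition above about 50%, limit read from the data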
# Rad51 HR inh = human RAD51 strand exchange inhibitors, primary screen, biochemical, fluorescence | inhibition, % at 10 µM | hRad51 DNA strand exchange, fluorescence dequenching | 200,000 tested, 0.085% active | DNA repair protein RAD51 homolog 1 (Homo sapiens), Q06609;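 active means inhibition above 40% at the single screening dose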
#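 System: human Rad51 nucleoprotein filaments preassembled on unlabelled ssDNA. Reagent: labelled 47-mer dsDNA for strand exchange. Schedule: 30-min compound preincubation and 15-min exchange, both room temperature. Measured by: FRET fluorescence dequenching, excitation 485 nm, emission 520 nm. Read-out: Fluorescence-based percent inhibition, control- and blank-normalised. Benchmarks: plate controls and plate blanks.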
# L major viab = Leishmania major promastigote growth inhibition, primary screen. inhibition, % at 10 µM. 200,000 tested, 9% active. Leishmania major promastigotes, resazurin fluorescence viability; in the data active means inhibition above about 50%;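 further: promastigotes grown with compound for 44 hours at 28 °C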
# WT yeast gro inh = growth inhibition of WT strain, primary screen, mitochondrial fusion inhibitor project, WT and mutant strains, chemical genetic; 190,000 tested, 2.1% active; mitochondrial fusion phenotypic screen; AID 1362, 2008; inhibition, % at 10 µM; in the data active means inhibition above about 58%; tested in S. cerevisiae
# PMI activator = activators of human PMI, primary screen, biochemical, fluorescence intensity, near-Km mannose 6-phosphate | Mannose-6-phosphate isomerase (Homo sapiens), P34949 | purified human PMI, coupled resazurin fluorescence, 20 min; hits give high values; 1 = vehicle control, 0 substrate-free wells | activation factor at 20 µM | 190,000 tested, 0.005% active | AID 1214, 2008;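 active means activation factor of 2 or more at 20 µM, relative to plate controls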
# Target sequence (P34949 whole entry, looked up): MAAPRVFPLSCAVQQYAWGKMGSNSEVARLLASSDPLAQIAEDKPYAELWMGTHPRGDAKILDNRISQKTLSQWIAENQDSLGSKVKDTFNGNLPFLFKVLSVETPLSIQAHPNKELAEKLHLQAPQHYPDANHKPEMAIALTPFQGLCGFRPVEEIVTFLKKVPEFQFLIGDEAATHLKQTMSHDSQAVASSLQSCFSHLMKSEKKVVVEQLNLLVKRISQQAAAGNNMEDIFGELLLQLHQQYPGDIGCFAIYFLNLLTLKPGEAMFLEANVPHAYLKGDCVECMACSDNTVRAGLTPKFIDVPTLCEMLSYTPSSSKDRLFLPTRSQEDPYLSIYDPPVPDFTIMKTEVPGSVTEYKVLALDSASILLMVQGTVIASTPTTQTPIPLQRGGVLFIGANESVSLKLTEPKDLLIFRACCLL
# PMI act hi M6P = human PMI activators, high substrate, primary screen, biochemical, fluorescence intensity, near-saturating mannose 6-phosphate | Mannose-6-phosphate isomerase (Homo sapiens), P34949 | coupled PMI enzyme assay, resazurin fluorescence, 20 min; hits give high values; 1 = untreated enzyme, 0 = substrate-free blank | activation factor at 20 µM | 190,000 tested, 0.34% active;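 active means activation factor of 2 or more at 20 µM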
#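 Test system: human phosphomannose isomerase with PGI, G6PDH, diaphorase coupling enzymes; amount: 15 ng/mL PMI; incubation: enzyme reaction with compound 20 min at room temperature; technique: resorufin fluorescence (Ex 544/Em 590 nm) from resazurin via diaphorase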
# A number is an active result; . = inactive; / = not tested or not shown. Compounds with a hit are over-represented: about 9.8% of the library has one in this group of screens.
SMILES,Calpain2 inh,Rad51 HR inh,L major viab,WT yeast gro inh,PMI activator,PMI act hi M6P
C#CCOCCOCCOCCNc1nc(N2CCN(C(=O)[C@H]([C@@H](C)CC)n3cc([C@@H](N)Cc4ccc(O)cc4)nn3)CC2)nc(N2CCN(C(=O)[C@H](CCCCN)n3cc([C@@H](N)CC(C)C)nn3)CC2)n1,.,/,.,.,.,.
CCOCCCNC(=O)C1CCC(CNS(=O)(=O)c2ccc(Cl)cc2)CC1 (stereo not drawn),53.8,.,.,.,.,.
Cc1ccc(-c2nc3ncccc3o2)cc1NC(=O)c1sc2ccccc2c1Cl,.,.,.,.,.,.
Cc1ccc(C2=Nc3ccc(Br)cc3C(c3ccncc3)=NN2)cc1,.,.,85,.,/,/
COc1ccc(-n2c(COc3cccc4ccccc34)nnc2SCC#N)cc1,.,.,55,.,.,.
CCN1C/C(=C/c2cccc([N+](=O)[O-])c2)C(=O)/C(=C/c2cccc([N+](=O)[O-])c2)C1,.,/,100,88,.,.
O=C(OCC(=O)N1CCN(S(=O)(=O)c2ccccc2)CC1)c1ccc([N+](=O)[O-])o1,.,.,95,.,.,.
COc1ccc(OC)c(N(CC(=O)Nc2cccc(C(F)(F)F)c2)S(C)(=O)=O)c1,.,.,.,.,.,.
O=C(C[n+]1ccc(-c2nnc3n2CCC3)cc1)c1ccc(Cl)c(Cl)c1,.,/,.,.,.,.
CCC(c1nnc(SCC(=O)Nc2cccnc2Cl)n1-c1ccccc1)N(C)C (stereo not drawn),.,.,.,.,.,.
CCC(C)NC(=O)Cn1cc(S(=O)(=O)N2CCN(c3ccccc3F)CC2)c2ccccc2c1=O (stereo not drawn),.,.,.,.,.,.
CC(C)(C)NC(=O)CSc1ncnc2c1nnn2Cc1ccccc1Cl,.,.,57,.,.,.
O=C(O)CN1CCN(Cc2ccccc2F)C1=O,.,.,.,.,.,.
CCCCCCCCOC(=O)c1c(CSC(=N)N)n(C)c2cc(Br)c(OC(C)=O)cc12,.,.,/,/,/,/
O=C(Cc1ccccc1)NC(Nc1ccccc1)C(Cl)(Cl)Cl (stereo not drawn),.,.,.,.,.,.
FC(F)(F)c1cccc(N2CCN(Cc3ccoc3)CC2)c1,.,.,93,.,.,.
COCCCNC(=O)C1CCC(CNS(=O)(=O)c2ccc(C)cc2)CC1 (stereo not drawn),.,.,.,.,.,.
N#Cc1ccc(-c2ccc(OCC(=O)NCC(=O)Nc3ccc(F)c(F)c3F)cc2)cc1,.,.,58,.,.,.
CCN=C(N/N=C/c1ccc([N+](=O)[O-])cc1)SC,.,.,.,.,.,2.1
CC1CCCN(S(=O)(=O)c2ccc(C(=O)Nc3nnc(-c4ccccc4Cl)o3)cc2)C1 (stereo not drawn),.,.,100,.,.,.
O=C(c1ccc(Cl)cc1)C1C2C(=O)N(c3ccccc3)C(=O)C2C2CCCN21 (stereo not drawn),.,.,.,.,.,2
CC1C(=O)OC(c2ccc(Br)cc2)C(C)(C)C1=O (stereo not drawn),.,.,/,/,/,/
Cc1ccccc1-c1nnn(CC(=O)N2CCN(S(=O)(=O)c3ccc(Cl)cc3)CC2)n1,.,.,53,.,.,.
COCn1c(-c2ccc(OC)cc2)nc2ccccc21,.,.,.,.,.,.
CSCCC(NC(=O)c1ccc(Cl)cc1)C(=O)OCC(=O)Nc1cc(Cl)ccc1C#N (stereo not drawn),.,.,54,.,.,.
SMILES,Calpain2 inh,Rad51 HR inh,L major viab,WT yeast gro inh,PMI activator,PMI act hi M6P
O=S(Cc1cc(Oc2ccccc2)nc(-c2ccccc2)n1)c1ccccc1 (stereo not drawn),.,.,.,.,.,.
CN=C1SC(CC(=O)Nc2ccccc2F)C(=O)N1C (stereo not drawn),.,.,.,.,.,.
Cc1ccc(C#CC[N+]2(CC#Cc3ccc(C)cc3)CCCCC2)cc1,.,/,100,.,.,.
Cc1cc(Cl)c(S(=O)(=O)Nc2ccon2)cc1OCC(=O)NC1CCCCC1,.,.,.,.,.,.
CSc1ccc(CN2CCN(C(=O)c3ccncc3)CC2)cc1,.,/,74,.,.,.
Cc1ccc(S(=O)(=O)N2CCC(=O)N(C(COCc3cccc(C)c3)Cc3ccccc3)CC2)cc1 (stereo not drawn),.,.,.,.,.,.
CCOc1ccc(CCNC(=O)COC(=O)c2cccc(OC)c2O)cc1OCC,.,.,.,.,.,.
C=C(C)CNC(=S)N/N=C/c1ccc(NC(C)=O)cc1,62.0,.,.,.,.,.
Cc1c(C)n(Cc2ccccc2)c2ccc(C(=O)OCCN(C)C)cc12,.,.,100.2,.,.,.
COc1ccc(CCNC(=O)c2cc(-c3ccccn3)nc3c(Cl)cccc23)cc1OC,.,.,.,.,.,.
O=C(OC(C(=O)Nc1cc(Cl)cc(Cl)c1)c1ccccc1)C1=COCCO1 (stereo not drawn),.,.,.,58.4,.,.
COc1ccc(NS(=O)(=O)c2cc(NC(=O)CNC(=O)c3ccc(C)s3)ccc2Cl)cc1,.,.,84,.,.,.
Cc1cccc(OCCCC(=O)Nc2ccc(Br)cc2)c1,.,.,.,.,.,.
Cc1ccc(NC(=S)NC2CC3CCCC(C2)N3Cc2cccs2)cc1 (stereo not drawn),.,.,92,.,.,.
COc1cccc(C2CC(c3ccccc3)Nc3nc(N)nn32)c1 (stereo not drawn),.,.,.,.,.,.
O=C(OCn1ncc(Cl)c(Cl)c1=O)c1ccccc1Cl,.,.,101,.,.,.
CCOC(=O)c1c(CSc2nc(C)cc(C)c2C#N)n(C)c2cc(Br)c(OC(C)=O)cc12,.,/,96,.,.,.
COCCCNCCCCSc1ccc(Cl)cc1,.,.,95,.,.,.
c1ccc(Cn2c(CNc3nc4ccccc4n3CCN3CCOCC3)nc3ccccc32)cc1,.,.,59,.,.,.
C/C(=N\O)c1ncc(C(F)(F)F)cc1Cl,.,/,.,.,.,.
CC(C)N1CCC(=NNc2ccc(S(=O)(=O)N3CCOCC3)cc2[N+](=O)[O-])CC1,.,.,99,.,.,.
CC(C)(C)c1ccccc1OCC(=O)NCCC(=O)O,.,.,99,.,.,.
CCN(CC)S(=O)(=O)c1ccc(C(=O)NCCN(C)C)cc1,.,.,.,.,.,.
O=C(Nc1ccc(N2CCCC2)c(Cl)c1)c1cccnc1,.,.,68,.,.,.
